Source: PubChem BioAssay
IDH1 mut inh – blocks human IDH1 R132H reductase activity; inhibition, % at 10 µM; diaphorase/resazurin fluorescence, 60 min; 70,000 tested, 0.18% active; O75874; in the data active means inhibition above about 34%; inconclusive means no clear call, values can overlap the other calls; inactive means below about 11%
Target sequence (O75874 whole entry R132H): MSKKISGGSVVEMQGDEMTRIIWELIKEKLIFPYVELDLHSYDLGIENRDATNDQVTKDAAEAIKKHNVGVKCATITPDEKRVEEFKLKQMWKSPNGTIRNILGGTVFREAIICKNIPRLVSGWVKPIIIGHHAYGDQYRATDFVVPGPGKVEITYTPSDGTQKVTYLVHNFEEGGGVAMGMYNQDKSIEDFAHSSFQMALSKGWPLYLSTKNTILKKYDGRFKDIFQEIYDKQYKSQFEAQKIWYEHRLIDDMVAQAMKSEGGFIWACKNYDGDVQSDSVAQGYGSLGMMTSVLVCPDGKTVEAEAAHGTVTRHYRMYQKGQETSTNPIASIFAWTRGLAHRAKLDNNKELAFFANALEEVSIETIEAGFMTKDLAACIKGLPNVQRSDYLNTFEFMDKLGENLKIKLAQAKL
Pf Dd2 growth – blocks growth of Plasmodium falciparum Dd2 parasites. P. falciparum Dd2 growth, SYBR Green, 72 h; active compounds read low. activity change, % at 10 µM. 94,000 tested, 2.3% active. AID 1159554; in the data active means activity change below about -80%; inconclusive means no clear call, values can overlap the other calls
GASC1 inh – KDM4C (human) demethylase inhibition; Q9H3R0; GST-KDM4C 2-372, H3K9me3 peptide, LANCE TR-FRET; inhibition, % at 12.5 µM; 96,000 tested, 0.15% active; AID 720574;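 active means mean replicate inhibition above about 25%, with at least 55% of replicates also reaching it, limit read from the data, passing the limit was not always enough; inconclusive means only one of those two conditions met; inactive means neither condition met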
Target sequence (Q9H3R0 2-372 limits assumed): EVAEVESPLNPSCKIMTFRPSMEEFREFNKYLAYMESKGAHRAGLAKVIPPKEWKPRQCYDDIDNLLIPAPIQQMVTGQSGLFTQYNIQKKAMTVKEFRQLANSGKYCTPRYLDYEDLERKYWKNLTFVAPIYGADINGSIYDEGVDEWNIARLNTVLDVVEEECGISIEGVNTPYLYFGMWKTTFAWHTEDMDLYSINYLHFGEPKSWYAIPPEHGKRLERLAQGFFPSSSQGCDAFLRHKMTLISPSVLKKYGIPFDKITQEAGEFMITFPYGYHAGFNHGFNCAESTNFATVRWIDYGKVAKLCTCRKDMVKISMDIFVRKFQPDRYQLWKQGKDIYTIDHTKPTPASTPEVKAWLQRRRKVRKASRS
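Material: GST-tagged GASC-1 (JMJD2C) catalytic fragment, aa 2-372. Input: enzyme final amount 10 nM. Medium: HEPES buffer, pH 7.5, plus ascorbate. Reagent: H3K9me3 peptide substrate, Fe(II), 2-oxoglutarate. Doses: single dose. Times: reaction 30 min RT, detection step 1 h RT. Measured by: LANCE TR-FRET. Evaluation: Fall in 671/618 emission ratio as inhibition.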
T cruzi growth-1 – inhibitors of T. cruzi proliferation; 77,000 tested, 5.9% active; AID 624255; T. cruzi beta-gal in NIH3T3, GalScreen luminescence, 90 h; inhibition, % at 8.34 µM;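 active means mean inhibition above about 93%, with at least 55% of replicates each passing it, limit read from the data, passing the limit was not always enough; inconclusive means only one of those two conditions holds; inactive means neither condition holds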
T cruzi growth-2 – Trypanosoma cruzi proliferation inhibition. shares compounds with T cruzi growth-1. T. cruzi beta-gal in NIH3T3, GalScreen luminescence, 90 h. inhibition, % at 8.35 µM. 5,600 tested, 72% active;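 active means mean replicate inhibition above about 95% and at least 55% of replicates individually reaching it, limit read from the data; inconclusive means only one of the two criteria is met; inactive means neither criterion is met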
T cruzi growth-3 – Trypanosoma cruzi proliferation inhibition; AID 651740; inhibition, % at 2.09 µM; T. cruzi beta-gal in NIH3T3, GalScreen luminescence, 90 h; shares compounds with T cruzi growth-1; 5,600 tested, 21% active;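 active means mean inhibition above about 95%, with at least 55% of replicates also reaching it, limit read from the data; inconclusive means meets just one of the two conditions; inactive means meets neither condition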
NIH3T3 tox – cytotoxicity in mouse NIH/3T3 fibroblasts | 5,600 tested, 14% active | cytotoxicity (signal decrease), % at 8.35 µM | NIH/3T3 viability, CellTiter-Glo ATP luminescence, 90 h | shares compounds with T cruzi growth-1;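 active means mean signal decrease across replicates above about 35% based on untreated-well scatter, with enough replicates individually passing, limit read from the data; inconclusive means no rule stated though some were filed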
NIH3T3 tox 2 – NIH/3T3 (mouse) viability loss | shares compounds with T cruzi growth-1 | NIH/3T3 viability, CellTiter-Glo ATP luminescence, 90 h | inhibition, % at 24.9 µM | 5,600 tested, 56% active;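 active means mean loss of cell viability signal at or above a set limit, and enough replicates individually reaching it; inconclusive means meets only the mean limit or only the replicate share; inactive means meets neither condition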
A number is an active result; 0 = inactive; ? = inconclusive; - = not tested or not shown; ! = not confirmed by another sample. Rows were chosen to be rich in hits. Some 5.8% of all compounds tested hit in one or more screens of this group.

SMILES | IDH1 mut inh | Pf Dd2 growth | GASC1 inh | T cruzi growth-1 | T cruzi growth-2 | T cruzi growth-3 | NIH3T3 tox | NIH3T3 tox 2
CC(C)NC(=O)N(C)C[C@H]1Oc2cc(-c3ccncc3)ccc2S(=O)(=O)N([C@H](C)CO)C[C@@H]1C | 0 | 0 | 0 | 107 | 0 | 0 | 0 | 0
O=S(=O)(c1ccccc1)N1CCCCN2[C@H](CO)[C@@H](c3ccc(C#Cc4ccccc4)cc3)[C@@H]2C1 | - | 0 | - | 0 | - | - | - | -
C[C@@H]1CN([C@H](C)CO)C(=O)Cc2cc(NS(=O)(=O)c3ccc(Cl)cc3)ccc2O[C@@H]1CN(C)Cc1ccc2c(c1)OCO2 | - | 0 | 0 | 99 | 106 | 0 | ? | 42
C[C@@H]1CN([C@@H](C)CO)C(=O)c2cc(NS(=O)(=O)c3ccc(F)cc3)ccc2O[C@@H](C)CCCCO[C@@H]1CN(C)S(=O)(=O)c1ccc(Cl)cc1 | 0 | 0 | 0 | ? | 106 | 103 | 0 | ?
C[C@@H]1CN([C@H](C)CO)C(=O)c2ccccc2-c2ccccc2CO[C@H]1CN(C)C(=O)Nc1ccnc(N2CCOCC2)c1 | 0 | 0 | 0 | ? | 96 | 0 | 0 | 0
O=C(Nc1ccc(F)cc1)N1CCCCN2[C@H](CO)[C@H](c3ccc(C4=CCCCC4)cc3)[C@@H]2C1 | - | 0 | 0 | 118 | 107 | 98 | 0 | 63
COc1ccc(S(=O)(=O)N(C)C[C@@H]2OCCCC[C@H](C)Oc3ccc(NS(=O)(=O)c4cccs4)cc3C(=O)N([C@H](C)CO)C[C@@H]2C)cc1 | 0 | 0 | 0 | 0 | - | - | - | -
COCC#Cc1ccc([C@H]2[C@@H](CO)N3CCCCN(S(=O)(=O)c4ccccc4C)C[C@@H]23)cc1 | - | 0 | 0 | 0 | - | - | - | -
CN(c1cccc(NC(=O)c2ccc(CN3CCOCC3)cc2)c1)S(C)(=O)=O | 0 | - | - | - | - | - | - | -
O=C(CSc1n[nH]c(-c2ccc(Cl)cc2)n1)Nc1c(F)cc(F)cc1Br | 0 | - | - | - | - | - | - | -
N#Cc1ccccc1CSc1nnc(Cc2cccc3ccccc23)n1-c1ccccc1 | 0 | - | - | - | - | - | - | -
O=C(C1CC1)N1CC[C@H]2[C@H](CO)Nc3ccc(-c4cccc(F)c4)cc3[C@H]21 | - | 0 | 0 | 116 | 99 | 0 | 0 | 0
CCC(=O)N1CCCCN2[C@@H](CO)[C@H](c3ccc(-c4ccc(F)cc4)cc3)[C@@H]2C1 | - | 0 | 0 | 100.5 | 0 | 0 | 0 | 60.6
COc1ccc(S(=O)(=O)N(C)C[C@H]2OCCCC[C@H](C)Oc3ccc(NC(=O)Nc4ccc(F)cc4)cc3C(=O)N([C@H](C)CO)C[C@@H]2C)cc1 | - | 0 | 0 | ? | 105 | 0 | 0 | 0
CC(=O)c1ccc(NC(=O)CSc2nnc3c4ccccc4n(C)c3n2)cc1 | 0 | - | - | - | - | - | - | -
C[C@H](CO)N1C[C@H](C)[C@H](CN(C)Cc2ccc(O)cc2)OCc2ccccc2-c2c(n(C)c3ccccc23)C1=O | - | 0 | 0 | - | - | - | - | -
Cc1cccc(NC(=O)C(C)N(c2ccc(Oc3ccccc3)cc2)S(C)(=O)=O)c1 (centres undefined) | 0 | - | - | - | - | - | - | -
C[C@H]1CN([C@@H](C)CO)S(=O)(=O)c2ccc(C#CC3CCCC3)cc2O[C@@H]1CN(C)C(=O)Cc1ccncc1 | - | 0 | 0 | 122 | 105 | 0 | 0 | 101
O=C(Nc1ccccc1)N1CCCCN2[C@H](CO)[C@@H](c3ccc(C#Cc4ccccc4)cc3)[C@H]2C1 | - | 0 | 0 | 0 | - | - | - | -
C[C@@H]1CN([C@H](C)CO)S(=O)(=O)c2ccc(/C=C/c3ccccc3)cc2O[C@H]1CN(C)C(=O)Nc1ccc(F)cc1 | 0 | -81.7 | 0 | 125.5 | 108.7 | 0 | 44.5 | 89.4
COc1cccc(C(=O)Nc2ccc3c(c2)OC[C@@H](C)N(CCc2ccccc2)C[C@@H](C)[C@H](OC)CN(C)C3=O)c1 | 0 | 0 | 0 | 118 | 103 | 0 | 0 | 0
COc1ccccc1-c1ccc([C@@H]2[C@@H](C#N)N(C(=O)C3CCC3)[C@@H]2CO)cc1 | - | 0 | 0 | 98 | 0 | 0 | 0 | 0
O=C(CC1CC1)Nc1ccc2c(c1)[C@H]1C[C@H](CC(=O)N3CCCCC3)O[C@H](CO)[C@H]1O2 | 0 | 0 | 0 | 0 | - | - | - | -
CS(=O)(=O)N(CC(=O)Nc1cccc(Br)c1)c1cccc(Cl)c1 | 0 | - | - | - | - | - | - | -
COc1ccc(Cl)cc1NC(=O)CN(C)S(=O)(=O)c1ccc2ccccc2c1 | 0 | - | - | - | - | - | - | -
SMILES | IDH1 mut inh | Pf Dd2 growth | GASC1 inh | T cruzi growth-1 | T cruzi growth-2 | T cruzi growth-3 | NIH3T3 tox | NIH3T3 tox 2
CCN(C[C@@H]1[C@@H](c2ccccc2)[C@H](CO)N1C(=O)C1CC1)C(=O)NC1CCCC1 | - | 0 | 0 | 96.6 | 0 | 0 | 0 | 0
O=C(Nc1ccccc1F)N1CCCCN2[C@@H](CO)[C@H](c3ccc(C#Cc4ccccc4)cc3)[C@@H]2C1 | - | 0 | 0 | 95.1 | ? | 115.0 | 118.7 | 103.7
COC(=O)c1c(NC(=O)c2ccc(OC)c(OC)c2)sc2c1C(C(=O)OC)CC2 (centres undefined) | 0 | - | - | - | - | - | - | -
COc1ccc(CN(C)C[C@H]2OCCCC[C@H](C)Oc3ccc(NC(=O)Nc4ccccc4)cc3C(=O)N([C@@H](C)CO)C[C@H]2C)cc1 | - | 0 | 0 | ? | 109.1 | 0 | 0 | 34.4
OCCN(CCO)Cc1ccc(Cl)cc1 | 0 | - | - | - | - | - | - | -
O=S(=O)(Cc1ccccc1)N1CCCCN2[C@H](CO)[C@@H](c3ccc(-c4ccccc4)cc3)[C@@H]2C1 | - | 0 | 0 | 114 | 102 | 103 | ? | 101
COC(=O)CCCCCCC(=O)N/N=C/c1cc(OC)ccc1O | 0 | - | - | - | - | - | - | -
C[C@@H]1CN([C@@H](C)CO)C(=O)Cc2cc(N(C)C)ccc2O[C@@H]1CN(C)Cc1ccc(C(F)(F)F)cc1 | 0 | 0 | 0 | 0 | - | - | - | -
CCOc1ccc(OCC(=O)Nc2sc3c(c2C(N)=O)CCC(C)C3)cc1 (centres undefined) | 0 | - | - | - | - | - | - | -
COc1ccccc1-c1ccc2c(c1)[C@H]1[C@H](CCN1C(=O)C1CCCC1)[C@H](CO)N2 | - | 0 | - | - | - | - | - | -
C/C=C/c1ccc2c(c1)O[C@@H](CN(C)CCC)[C@@H](C)CN([C@@H](C)CO)S2(=O)=O | 0 | 0 | 0 | 0 | - | - | - | -
C[C@@H]1CN([C@@H](C)CO)S(=O)(=O)c2ccc(-c3ccccc3)cc2O[C@@H]1CN(C)CC1CC1 | 0 | 0 | 0 | 0 | - | - | - | -
O=C(C1CCCC1)N1CC[C@@H]2[C@H](CO)Nc3ccc(-c4cccc(F)c4)cc3[C@@H]21 | - | 0 | 0 | - | - | - | - | -
